From ChEMBL document CHEMBL1142559, “ent-halimane diterpenes and a guaiane sesquiterpene from Cladogynos orientalis” (J Nat Prod, 2005)

Columns and labels:
NCI-H187 = assay: Cytotoxicity against human NCI-H187 cells after 72 hrs by SRB assay; type: functional, cell-based; conditions: NCI-H187, 72 h
Procedure, shortened: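 Small cell lung cancer NCI-H187 cells exposed at 37 °C for 72 h, then sulforhodamine B added for read-out; IC50 given in µg/mL; ellipticine as reference substance.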

[1] = test system: Mycobacterium tuberculosis; assay: Antitubercular activity against Mycobacterium tuberculosis H37Ra; type: functional
Procedure, shortened: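 Microplate alamar blue assay with M. tuberculosis H37Ra as test organism; MIC recorded in µg/mL; isoniazid and kanamycin sulfate served as reference drugs.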

COC(=O)[C@@]1(C)CC(=O)C=C2[C@@]3(C)C=C(c4ccoc4)O[C@]21CC[C@H]3C
IC50 (NCI-H187): < 5 µg/mL | MIC [1]: < 12.5 µg/mL

C[C@@H]1CCC2=C(C[C@H]3C[C@]2(C)C(=O)O3)[C@@]1(C)CC(=O)c1ccoc1
IC50 (NCI-H187): < 5 µg/mL | MIC [1]: < 12.5 µg/mL

C[C@@H]1CCC2=C(C[C@H]3C[C@]2(C)C(=O)O3)[C@@]1(C)CCc1ccoc1
IC50 (NCI-H187): < 5 µg/mL | MIC [1]: < 12.5 µg/mL

C[C@@H]1CCC2=C(CCC[C@]2(C)C(=O)O)[C@@]1(C)CCc1ccoc1
IC50 (NCI-H187): < 5 µg/mL | MIC [1]: < 12.5 µg/mL
